Experimental findings from ChEMBL document CHEMBL1133462, “Discovery of novel and potent retinoic acid receptor alpha agonists: syntheses and evaluation of benzofuranyl-pyrrole and benzothiophenyl-pyrrole derivatives” (2000) are described below.

Assay [1] deals with T1, Retinoic acid receptor gamma (Homo sapiens) (UniProt P13631).
T1 sequence (whole entry): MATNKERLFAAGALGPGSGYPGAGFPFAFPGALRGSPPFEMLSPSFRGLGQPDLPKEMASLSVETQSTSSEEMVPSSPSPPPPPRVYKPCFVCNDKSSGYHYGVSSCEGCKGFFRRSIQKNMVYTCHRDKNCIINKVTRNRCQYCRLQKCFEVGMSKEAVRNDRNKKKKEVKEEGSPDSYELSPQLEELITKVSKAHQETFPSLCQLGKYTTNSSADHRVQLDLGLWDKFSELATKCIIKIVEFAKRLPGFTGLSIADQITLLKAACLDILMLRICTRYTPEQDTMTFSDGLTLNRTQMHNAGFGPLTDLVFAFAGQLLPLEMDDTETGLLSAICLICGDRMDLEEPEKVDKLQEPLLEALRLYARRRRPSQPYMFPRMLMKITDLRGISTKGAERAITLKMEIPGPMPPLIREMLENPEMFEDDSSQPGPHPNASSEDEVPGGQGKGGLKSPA
In words: Relative transcriptional activation in COS cells expressing Retinoic acid receptor gamma compared to ATRA. The format is functional, cell-based. In outline:
(§1)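 COS-1 cells were lipofected with receptor and reporter vectors. After 4 h the medium was changed to DMEM/10% FBS for a further 20 h, then cells were reseeded at 3 × 10⁴/well. After 6 h, compounds were added in log dilutions from 3.0 × 10^-6 to 1.0 × 10^-10 M, in duplicate, for 48 h. Supernatant PLAP activity was measured. EC30 (concentration giving 30% of maximal response) was normalized to ATRA EC30. Values averaged from at least two experiments.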

The target in assay [2] is T2, Retinoic acid receptor alpha (Homo sapiens) (UniProt P10276).
T2 sequence (whole entry): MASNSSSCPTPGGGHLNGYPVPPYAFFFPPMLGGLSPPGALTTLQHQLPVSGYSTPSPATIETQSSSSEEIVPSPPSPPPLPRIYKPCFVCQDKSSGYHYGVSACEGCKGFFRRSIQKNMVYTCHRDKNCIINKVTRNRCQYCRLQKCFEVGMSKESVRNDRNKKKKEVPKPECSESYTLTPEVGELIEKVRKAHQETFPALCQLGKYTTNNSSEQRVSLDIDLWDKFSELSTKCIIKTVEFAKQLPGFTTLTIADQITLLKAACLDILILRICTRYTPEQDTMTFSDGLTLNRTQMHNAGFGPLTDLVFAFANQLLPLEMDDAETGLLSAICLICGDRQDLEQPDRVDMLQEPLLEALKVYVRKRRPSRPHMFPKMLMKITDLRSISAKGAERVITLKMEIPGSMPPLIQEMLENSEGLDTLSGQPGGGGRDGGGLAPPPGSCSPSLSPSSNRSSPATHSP
In words: Relative transcriptional activation in COS cells expressing Retinoic acid receptor alpha compared to ATRA. It is filed as functional, cell-based. In outline:
as §1

Assay [3] can be described thus: Inhibition of LPS-induced mouse B-lymphocyte proliferation (Mean of IC50/ATRA IC50). The format is functional. In short, it runs like this:
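BALB/c splenocytes at 1.2 × 10⁵ cells/well in RPMI-1640 with 50 µM 2-mercaptoethanol, 10% FBS and 5 µg/mL E. coli LPS. Compounds were tested in log dilutions from 1.0 × 10^-6 to 1.0 × 10^-12 M final, in triplicate, for 3 days at 37 °C and 5% CO₂. IC50 was fitted by nonlinear regression and divided by the ATRA IC50. Reported as mean ± SEM of triplicates.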

For assay [4], the target named is T3, Retinoic acid receptor beta (Homo sapiens) (UniProt P10826).
T3 sequence (whole entry): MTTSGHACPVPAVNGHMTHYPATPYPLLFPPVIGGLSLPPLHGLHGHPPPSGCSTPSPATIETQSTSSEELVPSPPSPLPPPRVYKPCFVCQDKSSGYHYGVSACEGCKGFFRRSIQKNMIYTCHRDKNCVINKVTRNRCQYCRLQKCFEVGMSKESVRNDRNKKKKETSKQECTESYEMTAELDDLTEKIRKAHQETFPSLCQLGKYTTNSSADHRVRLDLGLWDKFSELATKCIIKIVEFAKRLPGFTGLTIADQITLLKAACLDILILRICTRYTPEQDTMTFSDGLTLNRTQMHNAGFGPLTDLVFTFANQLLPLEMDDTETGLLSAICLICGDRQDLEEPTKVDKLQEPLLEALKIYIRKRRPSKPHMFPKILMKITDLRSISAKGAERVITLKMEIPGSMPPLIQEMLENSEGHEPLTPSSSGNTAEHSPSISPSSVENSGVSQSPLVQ
In words: Relative transcriptional activation in COS cells expressing Retinoic acid receptor beta compared to ATRA. The format is functional, cell-based. In short, it runs like this:
as §1

Assay [5] concerns the target T2, Retinoic acid receptor alpha (Homo sapiens). The experiment in a line: Inhibition of [3H]-ATRA binding to Retinoic acid receptor alpha (RAR-alpha). In short, it runs like this: (§2)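 Competitive binding of [³H]ATRA to individual RAR subtypes. Each IC50 was divided by the ATRA IC50 to give a relative IC50. Reported as mean ± SEM, averaged from at least two experiments.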

Assay [6] concerns the target T3, Retinoic acid receptor beta (Homo sapiens). In words: Inhibition of [3H]ATRA binding to Retinoic acid receptor beta (RAR-beta). In outline:
as §2

In the case of `COc1ccc(C)c2oc(-c3ccc(-c4ccc(C(=O)O)cc4)[nH]3)cc12`, the figures for the Relative EC30 in assay [1], in assay [2] and in assay [4] were 3700 nM, 6 nM and 730 nM, respectively. For the same molecule, the “Relative IC50” value worked out at 4.7 in assay [3] and 15 nM in assay [5].
For the molecule `O=C(O)c1ccc(-c2ccc(-c3cc4c(C(F)(F)F)ccc(F)c4o3)[nH]2)cc1`, the Relative EC30 was 110 nM in assay [1], 0.29 nM in assay [2] and 8.5 nM in assay [4]. Besides, the “Relative IC50” value in assay [3] was 0.37; in assay [6], 500 nM; in assay [5] it was 1.9 nM.
For `Cc1cc(C)c2sc(-c3ccc(-c4ccc(C(=O)O)cc4)[nH]3)cc2c1`, the Relative EC30 in assay [1] worked out at 2900 nM; in assay [2] it was 2.4 nM; in assay [4], 1300 nM. Moreover, the “Relative IC50” value in assay [3] came out at 3.6; in assay [5] it was 62 nM.
Regarding `Cc1ccc(C)c2oc(-c3ccc(-c4ccc(C(=O)O)cc4)[nH]3)cc12`, the Relative EC30 was 240 nM in assay [1], 0.37 nM in assay [2] and 25 nM in assay [4]. The “Relative IC50” value in assay [3] turned out to be 0.76; in assay [6], 490 nM; in assay [5] it was 1.4 nM.
Take `O=C(O)c1ccc(-c2ccc(-c3cc4c(Cl)ccc(Cl)c4o3)[nH]2)cc1`: the Relative EC30 in assay [1] was 820 nM; in assay [2], 0.7 nM; in assay [4] it was 110 nM. Moreover, the “Relative IC50” value in assay [3] amounted to 1.3; in assay [6], 690 nM; in assay [5], 1.5 nM.
Turning to `Cc1cccc2cc(-c3ccc(-c4ccc(C(=O)O)cc4)[nH]3)oc12`, the Relative EC30 was found to be 1000 nM in assay [1], 0.8 nM in assay [2] and 92 nM in assay [4]. The “Relative IC50” value turned out to be 0.98 in assay [3] and 1.6 nM in assay [5].
On the same counts, the results for `Cc1ccc2cc(-c3ccc(-c4ccc(C(=O)O)cc4)[nH]3)oc2c1C` are 2000 nM, 3.1 nM, 160 nM, 2.4 and 12 nM.
On the same counts, the results for `Cc1ccc(C)c2sc(-c3ccc(-c4ccc(C(=O)O)cc4)[nH]3)cc12` are 840 nM, 1.3 nM, 130 nM, 0.75 and 6.1 nM.
Consider `Cc1cc(C)c2oc(-c3ccc(-c4ccc(C(=O)O)cc4)[nH]3)cc2c1`, for which the results for the Relative EC30 in assay [1], in assay [2] and in assay [4] were 890 nM, 1 nM and 380 nM, respectively. The entries for the “Relative IC50” value in assay [3] and in assay [5] were 1.2 and 16 nM, respectively.
Take `Cc1cc(C)c2oc(-c3ccc(-c4ccc(C(=O)O)cc4)[nH]3)cc2c1C`: the Relative EC30 is 480 nM in assay [1], 2 nM in assay [2] and 200 nM in assay [4]. In addition, the “Relative IC50” value was determined as 2.2 in assay [3] and 9.4 nM in assay [5].
